Holding throughout (format): functional
For experiment [1], the system named is Tetranychus urticae. Description: Acaricidal activity against adult Tetranychus urticae (two-spotted spider mite) in leaves of cowpea plant assessed as mortality at 100 ug/mL at 25 degC measured after 3 days (reference value: 0%). To be noted: 72 h.
In experiment [2] the test system is Tetranychus urticae. Description: Acaricidal activity against adult Tetranychus urticae (two-spotted spider mite) in leaves of cowpea plant assessed as number of unhatched eggs at 2 ug/mL at 25 degC measured after 10 days (reference value: 0%).
For experiment [3], the system named is Tetranychus urticae. Description: Acaricidal activity against adult Tetranychus urticae (two-spotted spider mite) in leaves of cowpea plant assessed as mortality at 30 ug/mL at 25 degC measured after 3 days (reference value: 0%). The conditions noted are these: 72 h.
The test system of experiment [4] is Tetranychus urticae. Description: Acaricidal activity against adult Tetranychus urticae (two-spotted spider mite) in leaves of cowpea plant assessed as mortality at 2 ug/mL at 25 degC measured after 3 days (reference value: 0%). To be noted: 72 h.
For experiment [5], the system named is Caenorhabditis elegans. Description: Nematocidal activity against Caenorhabditis elegans assessed as immobilized rate at 10 ug/mL at 25 degC for 15 hr (reference value: 5.3 to 6.8%). The essentials: (§1)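 Compounds were prepared as 0.1% MeOH solutions and diluted 10-fold in water to give 100 μg/mL test solutions. Immobilized and total C. elegans were counted under a stereomicroscope. Result is % immobilized of all nematodes tested.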

The test system of experiment [6] is Caenorhabditis elegans. Kind of experiment: Nematocidal activity against Caenorhabditis elegans assessed as immobilized rate at 50 ug/mL at 25 degC for 15 hr (reference value: 5.3 to 6.8%). The essentials: as §1
In experiment [7] the test system is Tetranychus urticae. Description: Acaricidal activity against adult Tetranychus urticae (two-spotted spider mite) in leaves of cowpea plant assessed as number of unhatched eggs at 30 ug/mL at 25 degC measured after 10 days (reference value: 0%).
Experiment [8] has as its system Caenorhabditis elegans. Kind of experiment: Nematocidal activity against Caenorhabditis elegans assessed as immobilized rate at 2 ug/mL at 25 degC for 15 hr (reference value: 5.3 to 6.8%).
In experiment [9] the test system is Tetranychus urticae. Description: Acaricidal activity against adult Tetranychus urticae (two-spotted spider mite) in leaves of cowpea plant assessed as number of unhatched eggs at 100 ug/mL at 25 degC measured after 10 days (reference value: 0%).
Experiment [10] relates to Tetranychus urticae. Description: Acaricidal activity against adult Tetranychus urticae (two-spotted spider mite) in leaves of cowpea plant assessed as number of unhatched eggs at 50 ug/mL at 25 degC measured after 10 days (reference value: 0%).
Experiment [11] deals with Tetranychus urticae. Description: Acaricidal activity against adult Tetranychus urticae (two-spotted spider mite) in leaves of cowpea plant assessed as number of unhatched eggs at 10 ug/mL at 25 degC measured after 10 days (reference value: 0%).
The subject of experiment [12] is Caenorhabditis elegans. Kind of experiment: Nematocidal activity against Caenorhabditis elegans assessed as immobilized rate at 30 ug/mL at 25 degC for 15 hr (reference value: 5.3 to 6.8%).
For experiment [13], the system named is Tetranychus urticae. Description: Acaricidal activity against adult Tetranychus urticae (two-spotted spider mite) in leaves of cowpea plant assessed as mortality at 50 ug/mL at 25 degC measured after 3 days (reference value: 0%). To be noted: 72 h.
In experiment [14] the test system is Caenorhabditis elegans. Kind of experiment: Nematocidal activity against Caenorhabditis elegans assessed as immobilized rate at 100 ug/mL at 25 degC for 15 hr (reference value: 5.3 to 6.8%). The essentials:
as §1

The subject of experiment [15] is Tetranychus urticae. Description: Acaricidal activity against adult Tetranychus urticae (two-spotted spider mite) in leaves of cowpea plant assessed as mortality at 10 ug/mL at 25 degC measured after 3 days (reference value: 0%). To be noted: 72 h.

The structures appear in SMILES notation.

The term mortality denotes the percentage killed.

As to `C/C1=C\C[C@@H]2C[C@@H](C[C@]3(C[C@@H](O)[C@H](C)[C@@H](C4CCCCC4)O3)O2)OC(=O)c2cc(C)c(O)cc2/C=C/C=C/[C@H](C)[C@@H]1O`, the mortality at 100 µg/mL in experiment [1] turned out to be 100%. Besides, the Activity was determined as 0% in experiment [2]; 92.7% in [5]; 100% in experiment [6]; 23.5% in experiment [7]; 43.7% in experiment [8]; 59.8% in experiment [9]. The Activity in experiment [10] came to 43.7%; in [11], 13.9%; in experiment [12], 100%; in [14], 100%. Moreover, in [3], the mortality at 30 µg/mL is 96.4%. In experiment [4], the mortality at 2 µg/mL was 43.9%. Moreover, the mortality at 50 µg/mL in [13] was 100%. In [15], the mortality at 10 µg/mL stood at 75.6%.
On to `C/C1=C\C[C@@H]2C[C@@H](C[C@]3(C=C[C@H](C)[C@@H](C4CCCCC4)O3)O2)OC(=O)c2cc(C)c(O)cc2/C=C/C=C/[C@H](C)[C@@H]1O`, for which the mortality at 100 µg/mL in experiment [1] stood at 100%. Further, the Activity in experiment [2] is recorded as 0%; in [5], 49.2%; in experiment [6], 100%; in [7], 19.8%; in experiment [8], 13.5%; in experiment [9] it was 56.7%. Also, the Activity in [10] was 37.6%; in experiment [11], 12.1%; in experiment [12], 81.4%; in experiment [14] it was 100%. Also, in experiment [3], the mortality at 30 µg/mL came to 92.5%. Further, the mortality at 2 µg/mL in [4] came out at 45.2%. Besides, in experiment [13], the mortality at 50 µg/mL was found to be 100%. The mortality at 10 µg/mL in experiment [15] turned out to be 77.1%.
In the case of `CO[C@H]1C[C@H](O[C@H]2[C@H](C)O[C@@H](O[C@@H]3/C(C)=C/C[C@@H]4C[C@@H](C[C@]5(C=C[C@H](C)[C@@H](C6CCCCC6)O5)O4)OC(=O)[C@@H]4C=C(C)[C@@H](O)[C@H]5OC/C(=C\C=C\[C@@H]3C)[C@]54O)C[C@@H]2OC)O[C@@H](C)[C@@H]1O` [DORAMECTIN], in experiment [1], the mortality at 100 µg/mL turned out to be 100%. Besides, the Activity came to 0% in [2]; 86.5% in experiment [5]; 100% in experiment [6]; 8.9% in experiment [7]; 45.3% in [8]; 47.4% in [9]. In addition, the Activity amounted to 21.5% in experiment [10], 0% in experiment [11], 100% in [12] and 100% in [14]. In addition, in experiment [3], the mortality at 30 µg/mL came out at 86.5%. Besides, in experiment [4], the mortality at 2 µg/mL is 26.8%. Also, the mortality at 50 µg/mL in experiment [13] stood at 100%. Besides, the mortality at 10 µg/mL in [15] turned out to be 62.9%.

These data come from ChEMBL document CHEMBL3045797, “Isolation and identification of novel macrocyclic lactones from Streptomyces avermitilis NEAU1069 with acaricidal and nematocidal activity” (2010).
